Data set [1] has as its system Mus musculus. Nature of the data set: Anti-morphine activity against the morphine-induced Straub's tail reaction in mice on peroral administration. The data set is classed as functional. To be noted: po. The procedure, abridged:
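Mice, six per group, dosed orally with test compound 1 h before morphine (20 mg/kg ip); Straub's tail reaction scored as index of morphine CNS stimulation.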

Data set [2] has as its system Mus musculus. Nature of the data set: Cataleptogenic action in mice on peroral administration; value may range from 30 to 71. The data set is classed as functional. To be noted: po. The procedure, abridged: (§1)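 Six mice per group were dosed orally 1 h before testing. Forepaws were placed on a horizontal steel bar to force an abnormal posture. Holding the posture over 30 s counted as catalepsy. ED50 was the dose giving catalepsy in 50% of animals, with 95% confidence limits.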

The subject of data set [3] is Mus musculus. Put plainly: Anti-fighting potency against foot shock induced fighting behavior in mice expressed as % inhibition at 25 mg/kg peroral administration. In kind it is functional. To be noted: route oral.
In data set [4] the test system is Mus musculus. Put plainly: Anti-morphine activity against morphine-induced Straub''s tail reaction in mice expressed as % inhibition at 25 mg/kg peroral administration. The following applies: route oral. The data set is classed as functional. Put shortly:
(§2)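 Six mice per group received test compounds orally 1 h before morphine (20 mg/kg ip). Straub's tail reaction was scored as the index of morphine's CNS stimulant action.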

Data set [5] relates to Mus musculus. Nature of the data set: Evaluated for hypothermic activity in mice at 30 mg/kgo n peroral administration. To be noted: dose 30 mg/kg; route oral. The data set is classed as functional. The procedure, abridged: (§3)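 Six mice per group were dosed orally 1 h before testing. Rectal temperature was read with an electronic thermometer. Results are given as degrees of hypothermia (Δt °C) versus an untreated group.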

Data set [6] relates to Rattus norvegicus. Put plainly: Evaluated for neuroleptic-like property using open-field test in rats(increase in ambulation at 3 to 20 mg/kg on peroral administration; value may range from 11.9 to 23.1. In kind it is functional. To be noted: dose mg/kg 3-20, route oral.
Data set [7] deals with Rattus norvegicus. Put plainly: Evaluated for neuroleptic-like property using anti-methamphetamine test in rats on peroral administration. In kind it is functional. To be noted: po. Put shortly: (§4)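 Groups of six rats were dosed orally, then given methamphetamine 5 mg/kg ip 1 h later. Stereotypy was scored 0–4: sleep/eyes closed 0, motionless/eyes open 1, moving around cage 2, sniffing 3, continuous licking or gnawing 4. ED50 was the dose halving mean score versus controls, with 95% confidence limits.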

Data set [8] in a line: Toxicity on peroral administration to mice. The data set is classed as organism-based. The following applies: mouse, in vivo, po. The procedure, abridged: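 Oral dosing to mice, eight per group; LD50 calculated by Litchfield-Wilcoxon method.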
The nature of data set [9]: Ratio of muscle relaxant action to antifighting effect. In kind it is functional. Put shortly:
(§5)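 Muscle relaxation was measured by traction test in mice (eight per group), 1 h after oral dosing. Forepaws were placed on a horizontal wire bar 30 cm high. Failure to bring the hind feet onto the wire within 5 s counted as relaxation. This action was set in ratio with the antifighting effect.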

Data set [10] concerns Mus musculus. Put plainly: Anti-morphine activity against the morphine-induced Straub''s tail reaction in mice expressed as % inhibition at 25 mg/kg peroral administration. The data set is classed as functional. To be noted: route oral. Put shortly:
as §2

In data set [11] the test system is Mus musculus. Put plainly: Cataleptogenic action in mice on peroral administration. To be noted: po. In kind it is functional. The procedure, abridged:
as §1

Data set [12] relates to Mus musculus. Put plainly: Evaluated for hypothermic activity in mice at 30 mg/kg on peroral administration. To be noted: route oral. The data set is classed as functional. Put shortly: as §3
Data set [13] relates to Rattus norvegicus. Nature of the data set: Evaluated for neuroleptic-like property using open-field test in rats(increase in ambulation at 3 to 20 mg/kg) on peroral administration; value may range from 8.4 to 17.0. The data set is classed as functional. To be noted: dose mg/kg 3-20, route oral.
The nature of data set [14]: Ratio of the muscle relaxant action to antifighting effect. The data set is classed as functional. The procedure, abridged:
as §5

Data set [15] relates to Mus musculus. Put plainly: Cataleptogenic action in mice on peroral administration; value ranges from 26-93. In kind it is functional. The following applies: po. Put shortly:
as §1

Data set [16] concerns Rattus norvegicus. Nature of the data set: Evaluated for neuroleptic-like property using open-field test in rats(increase in ambulation at 3 to 20mg/kg on peroral administration; value may range from 8.1 to 13.2. In kind it is functional. To be noted: po.
Data set [17] relates to Rattus norvegicus. Put plainly: Evaluated for neuroleptic-like property using anti-methamphetamine test in rats on peroral administration; value may range from 20 to 79. In kind it is functional. To be noted: po. Put shortly: as §4
Data set [18] concerns Rattus norvegicus. Nature of the data set: Evaluated for neuroleptic-like property using open-field test in rats(increase in ambulation at 3 to 20 mg/kg on peroral administration. The data set is classed as functional. The following applies: dose mg/kg 3-20, route oral.
Data set [19] has as its system Mus musculus. Put plainly: Evaluated for muscle-relaxant action in mice on peroral administration. In kind it is functional. To be noted: po. Put shortly: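 Traction test: mice, eight per group, dosed orally; 1 h later forepaws placed on horizontal wire bar 30 cm high; failure to bring hind feet onto wire within 5 s counted as muscle relaxation.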
Data set [20] relates to Rattus norvegicus. Nature of the data set: Evaluated for neuroleptic-like property using open-field test in rats(increase in ambulation at 3 to 20 mg/kg on peroral administration; value may range from 7.3 to 13.9. The data set is classed as functional. The following applies: dose mg/kg 3-20, route oral.

The text below walks through data of ChEMBL document CHEMBL1122329, “Synthesis and antianxiety activity of (omega-piperazinylalkoxy)indan derivatives” (J Med Chem, 1983).

As a reminder, the ED50 is the dose that gives a 50% effect, or the effect in half of the subjects. Read a high ED50 as a need for a large dose. Broadly, the inhibition in vivo is the percentage by which the read-out fell short of the control. Low readings indicate a weak effect, high ones a strong effect. A word on the LD50: it is the dose at which mortality reaches 50%.

A value given as a limit tells only on which side of the number the result lay.

For `Cc1cc2c(cc1OCCCN1CCN(c3ccccc3)CC1)CCC2.Cl.Cl`, the 50% effective dose (ED50) in the data set on Mus musculus [1] was 16 mg/kg; in the data set with Mus musculus [2], 56 mg/kg; with Rattus norvegicus [6], 16.6 mg/kg; in the data set on Rattus norvegicus [7] it was greater than 100 mg/kg. The inhibition in vivo at 25 mg/kg with Mus musculus [3] was 83%; in the data set with Mus musculus [4], 94%. In addition, the Delta t in the data set with Mus musculus [5] is -2.5 °C. For the same compound, in data set [8], the LD50 was greater than 2000 mg/kg. Further, the Ratio in [9] amounted to 5.41.

As for `Cl.Cl.c1ccc(N2CCN(CCCOc3ccc4c(c3)CCC4)CC2)cc1`, the inhibition in vivo at 25 mg/kg with Mus musculus [10] worked out at 89%; in the data set on Mus musculus [3] it was 85%. Besides, the ED50 was greater than 100 mg/kg with Mus musculus [11], 11.7 mg/kg with Rattus norvegicus [13] and greater than 100 mg/kg with Rattus norvegicus [7]. The same compound registered a Delta t in the data set on Mus musculus [12] of -2.3 °C. The median lethal dose (LD50) in data set [8] is greater than 1500 mg/kg. Besides, the Ratio in data set [14] was 2.18.

Take `Cl.Cl.Fc1ccc(N2CCN(CCCOc3ccc4c(c3)CCC4)CC2)cc1`: the inhibition in vivo at 25 mg/kg is 100% with Mus musculus [10] and 88% in the data set with Mus musculus [3]. Moreover, the median effective dose (ED50) with Mus musculus [15] was 50 mg/kg; with Rattus norvegicus [16] it was 10.3 mg/kg; in the data set on Rattus norvegicus [17], 43 mg/kg. Also, the Delta t with Mus musculus [12] was -5 °C. In addition, the LD50 in data set [8] is greater than 2000 mg/kg. Moreover, the Ratio in [9] was 3.73.

As to `CN(C)CCCN1c2ccccc2Sc2ccc(Cl)cc21` [CHLORPROMAZINE], the ED50 with Mus musculus [11] was found to be 17 mg/kg; with Rattus norvegicus [7], 15 mg/kg; with Rattus norvegicus [18], 10.1 mg/kg. For the same compound, in the data set with Mus musculus [12], the Delta t is -1.5.

With `CNC1=Nc2ccc(Cl)cc2C(c2ccccc2)=[N+]([O-])C1` [CHLORDIAZEPOXIDE], the results for the ED50 with Mus musculus [11], in the data set with Mus musculus [19] and in the data set with Rattus norvegicus [7] were greater than 30 mg/kg, 8 mg/kg and greater than 30 mg/kg, respectively. In the data set on Mus musculus [12], this compound returned a Delta t of 0.2. This compound displayed a 50% lethal dose (LD50) in [8] of 700 mg/kg.

On to `Cl.Cl.Fc1cc2c(cc1OCCCN1CCN(c3ccccc3)CC1)CCC2`, for which the median effective dose (ED50) in the data set on Mus musculus [11] is greater than 100 mg/kg; with Rattus norvegicus [20], 9.3 mg/kg; with Rattus norvegicus [7], greater than 100 mg/kg. Besides, the inhibition in vivo at 25 mg/kg in the data set on Mus musculus [3] turned out to be 100%; in the data set with Mus musculus [4] it was 89%. Further, the Delta t with Mus musculus [5] was -2.9 °C. Besides, the 50% lethal dose (LD50) in data set [8] is greater than 2000 mg/kg. Further, the Ratio in data set [9] is 5.
